The source made the active and inactive calls. The rule behind the calls is not given here.
What was measured:
[1] = target: Macrophage colony-stimulating factor 1 receptor (Homo sapiens, UniProt P07333); experiment: Inhibition of recombinant CSF1R (unknown origin) using poly (Glu, Tyr)4:1 as substrate measured after 1 hr by ELISA
[2] = target: T1, Fibroblast growth factor receptor 1 (Homo sapiens, UniProt P11362); experiment: Inhibition of recombinant human N-terminal GST-tagged FGFR1 (456 to 765 residues) expressed in baculovirus infected Sf21 insect cells using poly (Glu, Tyr)4:1 as substrate measured after 1 hr by ELISA
How it was run: (§1)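 Recombinant kinase was incubated with compound in reaction buffer containing 5 μM ATP, in wells precoated with poly(Glu,Tyr) 4:1, for 1 h at 37 °C. Phosphorylation was detected by ELISA.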
Target sequence in this assay (P11362 whole entry, the tested form may be a part): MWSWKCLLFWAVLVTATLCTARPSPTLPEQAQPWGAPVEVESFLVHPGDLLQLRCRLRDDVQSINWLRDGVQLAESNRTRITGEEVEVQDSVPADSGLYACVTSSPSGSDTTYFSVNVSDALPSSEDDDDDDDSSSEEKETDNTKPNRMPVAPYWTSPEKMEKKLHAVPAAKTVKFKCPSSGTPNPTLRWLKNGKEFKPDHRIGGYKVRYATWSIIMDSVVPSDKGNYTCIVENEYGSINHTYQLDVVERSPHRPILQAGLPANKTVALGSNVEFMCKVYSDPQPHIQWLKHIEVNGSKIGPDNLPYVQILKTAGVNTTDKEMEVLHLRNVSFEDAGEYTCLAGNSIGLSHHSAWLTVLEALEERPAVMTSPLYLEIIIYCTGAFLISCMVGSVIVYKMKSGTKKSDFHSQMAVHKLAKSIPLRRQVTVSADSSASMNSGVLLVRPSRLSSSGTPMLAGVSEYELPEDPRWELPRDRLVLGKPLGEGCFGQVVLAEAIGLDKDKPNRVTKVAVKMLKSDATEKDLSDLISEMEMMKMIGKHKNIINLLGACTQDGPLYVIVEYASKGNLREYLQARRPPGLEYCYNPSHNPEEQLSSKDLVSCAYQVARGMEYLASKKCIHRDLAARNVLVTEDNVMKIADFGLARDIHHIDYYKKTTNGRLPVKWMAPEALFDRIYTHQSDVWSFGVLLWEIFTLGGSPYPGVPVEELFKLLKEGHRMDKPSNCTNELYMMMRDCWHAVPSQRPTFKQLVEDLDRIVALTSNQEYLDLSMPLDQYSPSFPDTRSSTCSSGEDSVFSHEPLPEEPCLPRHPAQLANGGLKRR

Mus musculus = experiment: Antiinflammatory activity in BALB/c mouse assessed as reduction in LPS-induced TNFalpha production at 20 to 40 mg/kg, po pretreated for 4 hrs followed by LPS-stimulation and measured after 1.5 hrs by ELISA; assay type: functional, organism-based
How it was run: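 Female BALB/c mice, 8 weeks old, n = 6 per group, dosed orally at 20 or 40 mg/kg in 0.5% CMC-Na/0.25% Tween-80 4 h before ip LPS 5 mg/kg. Orbital-sinus blood was taken at 1.5 h (TNF-α) and 3 h (IL-6). Serum cytokines measured by ELISA. Mean ± SEM, one-way ANOVA with Dunnett's test.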

[3] = target: Vascular endothelial growth factor receptor 1 (Homo sapiens) (UniProt P17948); experiment: Inhibition of recombinant human VEGFR1 expressed in Spodoptera frugiperda insect cells at 1000 nM using poly (Glu, Tyr)4:1 as substrate measured after 1 hr by ELISA relative to control
How it was run: (§2)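 ELISA kinase assay: recombinant kinase added to wells precoated with poly(Glu,Tyr)4:1 and incubated with compound in reaction buffer containing 5 μM ATP, 37 °C for 1 h; wells then washed before antibody detection.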

[4] = target: Vascular endothelial growth factor receptor 2 (Homo sapiens) (UniProt P35968); experiment: Inhibition of recombinant human VEGFR2 (D1-7) expressed in Spodoptera frugiperda insect cells at 1000 nM using poly (Glu, Tyr)4:1 as substrate measured after 1 hr by ELISA relative to control; how it was run: as §2
[5] = target: Platelet-derived growth factor receptor beta (Homo sapiens) (UniProt P09619); experiment: Inhibition of recombinant human N-terminal His6-tagged PDGFRbeta (557 to end residues) expressed in baculovirus infected Sf21 insect cells at 1000 nM using poly (Glu, Tyr)4:1 as substrate measured after 1 hr by ELISA relative to control; how it was run: as §2
FLT3 = FLT3 (Homo sapiens, UniProt P36888); experiment: Inhibition of recombinant human N-terminal GST-tagged FLT3 (564 to end residues) expressed in Sf21 insect cells at 1000 nM using poly (Glu, Tyr)4:1 as substrate measured after 1 hr by ELISA relative to control; conditions: probe poly (Glu, Tyr)4:1; how it was run: as §1
Chain of FLT3 (P36888 whole entry, the tested form may be a part): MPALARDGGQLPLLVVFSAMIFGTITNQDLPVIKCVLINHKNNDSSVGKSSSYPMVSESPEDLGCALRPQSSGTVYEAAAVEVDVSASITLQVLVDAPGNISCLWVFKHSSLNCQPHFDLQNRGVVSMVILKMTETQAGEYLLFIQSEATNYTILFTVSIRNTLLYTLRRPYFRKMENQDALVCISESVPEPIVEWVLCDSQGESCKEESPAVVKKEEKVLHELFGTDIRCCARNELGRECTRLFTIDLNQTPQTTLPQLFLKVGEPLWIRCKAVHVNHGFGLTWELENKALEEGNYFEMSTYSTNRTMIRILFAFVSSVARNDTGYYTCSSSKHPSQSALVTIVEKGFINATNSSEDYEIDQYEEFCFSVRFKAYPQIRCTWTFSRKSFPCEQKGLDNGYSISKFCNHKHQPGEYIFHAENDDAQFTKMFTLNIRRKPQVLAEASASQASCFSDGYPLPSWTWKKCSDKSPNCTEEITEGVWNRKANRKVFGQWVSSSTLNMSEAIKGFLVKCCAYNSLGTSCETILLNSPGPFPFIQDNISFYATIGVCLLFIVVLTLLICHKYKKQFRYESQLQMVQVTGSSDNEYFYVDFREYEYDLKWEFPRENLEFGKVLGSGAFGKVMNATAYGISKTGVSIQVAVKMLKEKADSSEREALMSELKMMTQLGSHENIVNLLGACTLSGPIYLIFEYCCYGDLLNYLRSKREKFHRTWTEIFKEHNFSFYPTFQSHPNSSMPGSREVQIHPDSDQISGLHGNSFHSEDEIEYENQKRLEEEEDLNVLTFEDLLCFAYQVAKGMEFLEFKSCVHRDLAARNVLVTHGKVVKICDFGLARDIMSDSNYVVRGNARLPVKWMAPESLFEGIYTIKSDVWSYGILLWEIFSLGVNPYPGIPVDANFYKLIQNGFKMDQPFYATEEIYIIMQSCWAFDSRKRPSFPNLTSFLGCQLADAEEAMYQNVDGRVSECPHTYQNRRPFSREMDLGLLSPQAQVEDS

[6] = target: T1, Fibroblast growth factor receptor 1; experiment: Inhibition of recombinant human N-terminal GST-tagged FGFR1 (456 to 765 residues) expressed in baculovirus infected Sf21 insect cells at 1000 nM using poly (Glu, Tyr)4:1 as substrate measured after 1 hr by ELISA relative to control; how it was run: as §1
[7] = target: Fibroblast growth factor receptor 3 (Homo sapiens, UniProt P22607); experiment: Inhibition of recombinant human N-terminal His6-tagged FGFR3 (447 to 761 residues) expressed in baculovirus infected Sf21 insect cells at 1000 nM using poly (Glu, Tyr)4:1 as substrate measured after 1 hr by ELISA relative to control; how it was run: as §1
[8] = target: Platelet-derived growth factor receptor alpha (Homo sapiens) (UniProt P16234); experiment: Inhibition of recombinant human N-terminal His6-tagged PDGFRalpha (550 to end residues) expressed in baculovirus infected Sf21 insect cells at 100 nM using poly (Glu, Tyr)4:1 as substrate measured after 1 hr by ELISA relative to control; how it was run: as §2
Chain of Platelet-derived growth factor receptor alpha (Homo sapiens) (P16234 whole entry): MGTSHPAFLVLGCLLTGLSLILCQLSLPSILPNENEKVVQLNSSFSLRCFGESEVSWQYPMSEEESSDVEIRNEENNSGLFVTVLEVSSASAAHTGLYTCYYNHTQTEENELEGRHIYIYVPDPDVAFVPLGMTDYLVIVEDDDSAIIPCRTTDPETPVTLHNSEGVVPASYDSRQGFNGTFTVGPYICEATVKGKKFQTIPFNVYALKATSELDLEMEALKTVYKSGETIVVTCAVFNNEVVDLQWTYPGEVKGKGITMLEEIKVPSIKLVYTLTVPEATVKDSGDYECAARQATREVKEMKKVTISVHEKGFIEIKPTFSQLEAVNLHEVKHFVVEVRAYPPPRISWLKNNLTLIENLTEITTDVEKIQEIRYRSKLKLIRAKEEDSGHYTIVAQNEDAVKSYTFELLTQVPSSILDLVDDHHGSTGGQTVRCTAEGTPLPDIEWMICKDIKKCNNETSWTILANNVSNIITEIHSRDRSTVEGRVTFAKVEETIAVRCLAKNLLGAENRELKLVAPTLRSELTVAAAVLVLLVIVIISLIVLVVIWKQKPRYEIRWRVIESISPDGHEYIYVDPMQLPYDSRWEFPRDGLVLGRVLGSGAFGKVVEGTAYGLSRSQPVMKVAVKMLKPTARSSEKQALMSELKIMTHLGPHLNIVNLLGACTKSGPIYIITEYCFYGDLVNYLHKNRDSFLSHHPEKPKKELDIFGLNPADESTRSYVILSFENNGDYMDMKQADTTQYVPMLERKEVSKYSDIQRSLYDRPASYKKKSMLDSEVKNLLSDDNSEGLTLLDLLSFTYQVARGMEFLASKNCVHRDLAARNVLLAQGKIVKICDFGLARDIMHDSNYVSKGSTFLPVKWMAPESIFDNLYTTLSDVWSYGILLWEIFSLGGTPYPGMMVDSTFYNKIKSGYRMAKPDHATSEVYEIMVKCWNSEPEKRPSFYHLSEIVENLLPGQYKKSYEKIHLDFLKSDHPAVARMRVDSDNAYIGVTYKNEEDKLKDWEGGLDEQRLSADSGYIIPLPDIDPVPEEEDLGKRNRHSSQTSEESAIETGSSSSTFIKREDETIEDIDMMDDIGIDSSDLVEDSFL

[9] = target: Proto-oncogene tyrosine-protein kinase Src (Homo sapiens) (UniProt P12931); experiment: Inhibition of recombinant human full-length N-terminal His6-tagged Src expressed in Sf21 insect cells at 100 nM using poly (Glu, Tyr)4:1 as substrate measured after 1 hr by ELISA relative to control; how it was run: as §2
Chain of Proto-oncogene tyrosine-protein kinase Src (Homo sapiens) (P12931 2-536 limits assumed): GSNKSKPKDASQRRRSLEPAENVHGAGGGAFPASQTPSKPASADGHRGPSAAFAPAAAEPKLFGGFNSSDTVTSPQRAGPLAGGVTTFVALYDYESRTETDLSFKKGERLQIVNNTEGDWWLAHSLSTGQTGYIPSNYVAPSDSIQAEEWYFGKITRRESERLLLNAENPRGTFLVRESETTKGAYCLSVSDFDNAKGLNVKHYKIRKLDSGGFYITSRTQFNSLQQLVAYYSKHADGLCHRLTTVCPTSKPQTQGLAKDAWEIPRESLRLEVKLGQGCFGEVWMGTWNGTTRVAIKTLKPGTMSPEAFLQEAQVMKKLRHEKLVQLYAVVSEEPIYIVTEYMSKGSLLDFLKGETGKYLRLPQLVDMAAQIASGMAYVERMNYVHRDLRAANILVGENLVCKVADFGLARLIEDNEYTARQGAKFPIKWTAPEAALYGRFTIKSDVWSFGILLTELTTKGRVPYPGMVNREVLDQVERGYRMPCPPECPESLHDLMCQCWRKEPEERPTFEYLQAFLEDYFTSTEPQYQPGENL

[10] = target: Ephrin type-A receptor 2 (Homo sapiens) (UniProt P29317); experiment: Inhibition of recombinant human N-terminal His6-tagged EphA2 (596 to 900 residues) expressed in baculovirus infected Sf21 insect cells at 100 nM using poly (Glu, Tyr)4:1 as substrate measured after 1 hr by ELISA relative to control; how it was run: as §1
[11] = target: Focal adhesion kinase 1 (Homo sapiens) (UniProt Q05397); experiment: Inhibition of recombinant human N-terminal His6-tagged FAK (411 to 686 residues) expressed in baculovirus infected Sf21 insect cells at 100 nM using poly (Glu, Tyr)4:1 as substrate measured after 1 hr by ELISA relative to control; how it was run: as §1
[12] = target: Activated CDC42 kinase 1 (Homo sapiens) (UniProt Q07912); experiment: Inhibition of recombinant human N-terminal GST-tagged ACK1 (1 to 389 residues) expressed in baculovirus infected Sf21 insect cells at 100 nM using poly (Glu, Tyr)4:1 as substrate measured after 1 hr by ELISA relative to control; how it was run: as §1
[13] = target: Vascular endothelial growth factor receptor 3 (Homo sapiens) (UniProt P35916); experiment: Inhibition of recombinant VEGFR3 (unknown origin) at 10 nM using poly (Glu, Tyr)4:1 as substrate measured after 1 hr by ELISA relative to control; how it was run: as §1
Chain of Vascular endothelial growth factor receptor 3 (Homo sapiens) (P35916 whole entry): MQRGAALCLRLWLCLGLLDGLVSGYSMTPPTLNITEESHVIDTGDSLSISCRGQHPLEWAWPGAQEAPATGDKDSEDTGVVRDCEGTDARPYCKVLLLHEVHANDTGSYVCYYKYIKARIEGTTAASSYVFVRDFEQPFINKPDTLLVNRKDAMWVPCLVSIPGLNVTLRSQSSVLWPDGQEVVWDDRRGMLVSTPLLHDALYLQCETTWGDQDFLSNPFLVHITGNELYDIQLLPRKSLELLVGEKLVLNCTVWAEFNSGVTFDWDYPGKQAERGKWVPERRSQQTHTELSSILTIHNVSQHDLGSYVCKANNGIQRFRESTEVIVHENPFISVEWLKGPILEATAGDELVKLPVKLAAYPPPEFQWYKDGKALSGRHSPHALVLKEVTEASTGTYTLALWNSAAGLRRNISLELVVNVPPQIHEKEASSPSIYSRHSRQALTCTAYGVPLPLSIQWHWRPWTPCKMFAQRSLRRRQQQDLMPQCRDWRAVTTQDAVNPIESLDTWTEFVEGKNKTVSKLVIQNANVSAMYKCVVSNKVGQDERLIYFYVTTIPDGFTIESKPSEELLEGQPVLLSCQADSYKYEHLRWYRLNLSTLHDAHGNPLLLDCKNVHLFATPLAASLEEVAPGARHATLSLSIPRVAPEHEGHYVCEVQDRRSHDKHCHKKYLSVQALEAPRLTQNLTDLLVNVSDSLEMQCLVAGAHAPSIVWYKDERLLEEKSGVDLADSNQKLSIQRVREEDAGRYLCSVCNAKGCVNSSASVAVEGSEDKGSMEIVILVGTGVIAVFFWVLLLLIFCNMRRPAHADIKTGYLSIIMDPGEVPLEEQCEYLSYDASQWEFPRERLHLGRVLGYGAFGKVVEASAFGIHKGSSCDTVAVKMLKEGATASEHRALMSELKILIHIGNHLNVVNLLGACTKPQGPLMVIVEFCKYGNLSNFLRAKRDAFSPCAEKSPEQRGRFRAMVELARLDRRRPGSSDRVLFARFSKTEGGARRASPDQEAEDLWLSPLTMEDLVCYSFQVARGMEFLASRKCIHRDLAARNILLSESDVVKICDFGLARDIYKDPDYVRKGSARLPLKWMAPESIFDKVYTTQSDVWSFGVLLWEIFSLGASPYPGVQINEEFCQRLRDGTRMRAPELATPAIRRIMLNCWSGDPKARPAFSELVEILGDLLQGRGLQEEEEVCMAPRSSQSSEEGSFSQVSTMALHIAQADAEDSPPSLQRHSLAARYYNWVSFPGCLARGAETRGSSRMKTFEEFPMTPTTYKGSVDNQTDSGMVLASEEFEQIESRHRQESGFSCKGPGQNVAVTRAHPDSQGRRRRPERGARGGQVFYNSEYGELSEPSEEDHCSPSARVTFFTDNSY

[14] = target: Platelet-derived growth factor receptor alpha (Homo sapiens) (UniProt P16234); experiment: Inhibition of recombinant human N-terminal His6-tagged PDGFRalpha (550 to end residues) expressed in baculovirus infected Sf21 insect cells at 10 nM using poly (Glu, Tyr)4:1 as substrate measured after 1 hr by ELISA relative to control; how it was run: as §2
[15] = Elimination half life in Sprague-Dawley rat at 5 mg/kg, po administered via gavage by LC-MS/MS analysis; assay type: ADME, organism-based; conditions: in vivo, read-out: beta t1/2 (converted)
How it was run: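 Male SD rats (200 ± 20 g) were fasted 12 h with free access to water, n = 3 per group. One group received 2 mg/kg iv in DMSO/EtOH/PEG300/saline (5/5/40/50). The other received 5 mg/kg by oral gavage in DMSO/HPMC (5/95). Femoral-vein plasma was taken at 15–1440 min, methanol-precipitated with internal standard, and measured by LC–MS/MS. Noncompartmental analysis; AUC by trapezoidal method.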

[16] = Oral bioavailability in Sprague-Dawley rat at 5 mg/kg administered via gavage by LC-MS/MS analysis; assay type: ADME, organism-based; conditions: in vivo
How it was run: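 Male SD rats (n = 3 per route), fasted 12 h; 5 mg/kg oral gavage (DMSO/HPMC 5/95) versus 2 mg/kg iv (DMSO/EtOH/PEG300/saline). Plasma sampled 15–1440 min, LC–MS/MS; F = AUC0–∞(oral)/AUC0–∞(iv) × dose(iv)/dose(oral) × 100%.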

IC50 [1]: 0.7 nM
IC50 [2]: > 1000 nM
inhibition [3]: 89.8%
inhibition [4]: 95.5%
inhibition [5]: 87.9%
inhibition at 1 h, 1 µM (FLT3): 5.9%
inhibition [6]: 0%
inhibition [7]: 2.3%
inhibition [8]: 83.9%
inhibition [9]: 61.7%
inhibition [10]: 31.4%
inhibition [11]: 14.7%
inhibition [12]: 10.3%
inhibition [13]: 27.3%
inhibition [14]: 54.6%
half-life [15]: 2.21 h
bioavailability [16]: 34.8%
Compound: Cc1ccc(C(=O)Nc2ccc(Cl)cc2)cc1C#Cc1cc(-c2cnn(C)c2)cnc1N
Activity (Mus musculus): Active
